Screens from PubChem BioAssay.
STAT1 inh-1: inhibitors of IFN-gamma induced STAT1 signaling; inhibition, % at 5.5 µM; NIH 3T3 STAT1-luciferase reporter, luminescence; 200,000 compounds, 0.35% hits;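 active means inhibition above a set limit, the mean inhibition across all tested compounds plus 3 SD, cut at about 34% in these data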;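 further: 0% = IFN-gamma with DMSO and 100% = IFN-gamma with 300 µM nifuroxazide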
STAT3 activator: STAT3 signaling activation | U3A cells, IL-6 STAT3-luciferase reporter, luminescence; 100% = signal with IL-6 EC80 alone | activation (% of control), % at 5.6 µM | 190,000 compounds, 0.91% hits | AID 871;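 active means activation above the screen-wide mean of compound activation plus 3 SD, cut at about 130% in these data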;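 further: 0% = background luminescence of wells with medium and substrate only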
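Test system: Human STAT1-deficient U3A cells with stable STAT3-luciferase reporter | Also added: Interleukin-6, 33 ng/mL | Timing: Compound pre-incubation 1 h before IL-6, then 6 h stimulation at 37 °C | Technique: Luciferase reporter luminescence | Read-out: Percent of IL-6-only median luminescence | Benchmarks: IL-6-only wells as 100% reference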
NF-kB expr up: NF-kB expression increase, human neuronal cells | NF-kB reporter expression; active compounds read high | fold change at 12.5 µM | 190,000 compounds, 1.6% hits; in the data active means fold change above about 3.3
STAT1 activator: increases IFN-gamma driven STAT1 reporter signal | NIH 3T3 STAT1-luciferase reporter, luminescence; 100% = IFN-gamma alone, no compound | activation (% of control), % at 5.5 µM | 200,000 compounds, 2.6% hits | AID 932;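 active means activation above the screen-wide mean activation plus 3 SD, cut at about 130% in these data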;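 further: raw ratio to IFN-gamma control signal so 100% means no change and 0% no light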
APP 5'UTR act: activates APP 5'UTR luciferase reporter. 190,000 compounds, 1% hits. AID 1276. activation, % at 2 µM. SH-SY5Y APP 5'UTR luciferase reporter, luminescence; zero percent = DMSO vehicle wells;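 active means activation above a set limit, based on mean plus 3 SD of controls, cut at about 140% in these data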
STAT3 blocker: STAT3 signaling inhibition | inhibition, % at 5.5 µM | 190,000 compounds, 0.89% hits | AID 862 | U3A cells, IL-6 STAT3-luciferase reporter, luminescence; host cell line lacks STAT1;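 active means inhibition above the mean inhibition across all screened compounds plus 3 SD, cut at about 44% in these data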;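 further: 0% = DMSO only wells and 100% = 100 µM nifuroxazide control wells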
STAT1 inh-2: STAT1 inhibition, confirmation assay; shares compounds with STAT1 inh-1; NIH 3T3 STAT1-luciferase reporter, IFN-gamma, luminescence; inhibition, % at 5.5 µM; 200 compounds, 55% hits; AID 1263;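 active means triplicate mean inhibition exceeding the hit cutoff computed for the primary STAT1 screen, cut at about 35% in these data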;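 further: 0% = DMSO with IFN-gamma and 100% = 300 µM nifuroxazide with IFN-gamma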
NFkB inh: inhibits NF-kappaB, counter-screen to STAT1 inhibitors. AID 1303. inhibition, % at 5.7 µM. 200 compounds, 30% hits. HEK293T NF-kB luciferase reporter, TNF-alpha induced, luminescence. shares compounds with STAT1 inh-1;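 active means inhibition above the mean of solvent-only control wells plus 3 SD of those wells, cut at about 15% in these data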;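 further: 0% = DMSO with TNF-alpha and 100% = MG-132 control with TNF-alpha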
STAT3 inh 2: counter-screen for STAT1 inhibitors: STAT3 inhibition. shares compounds with STAT1 inh-1. U3A cells, IL-6 STAT3 luciferase reporter, luminescence; cells lacking STAT1. inhibition, % at 5.7 µM. 200 compounds, 20% hits. AID 1310;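 active means inhibition above the mean of solvent-only control wells plus 3 SD, set per campaign, cut at about 25% in these data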;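 further: 0% = IL-6 plus DMSO and 100% = IL-6 plus nifuroxazide control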
Starred values were filed as active, the others as inactive; . = no result given. This is a sample that favours compounds with a hit; in the whole collection about 4.9% have one here.

SMILES	STAT1 inh-1	STAT3 activator	NF-kB expr up	STAT1 activator	APP 5'UTR act	STAT3 blocker	STAT1 inh-2	NFkB inh	STAT3 inh 2
Cc1cccc(N2CC(O)(c3cccs3)[N+]3=C2CCCC3)c1C (centres undefined)	39*	100	1.3	62	5	4	31	-6	0
CCc1ccc(NC(=O)c2noc3c2CCc2ccccc2-3)cc1	-14	106	2	113	1	0	.	.	.
COc1ccc(CCNC(=O)Cn2c(=O)n(-c3ccc(F)cc3F)c(=O)c3sccc32)cc1OC	40*	95	0.88	61	0	8	31	7	12
CC1C(=O)NN=C1C(=O)N/N=C\C(Br)=C\c1ccccc1 (centres undefined)	81*	92	3.1	24	127	17	40*	3	-23
NC(=O)c1cc2ccccc2o/c1=N\NC(=O)c1ccncc1	-10	104	0.95	111	17	1	.	.	.
Clc1ccc(C2=Nn3c(nnc3-c3cc(-c4ccccc4)n[nH]3)SC2)cc1	-10	94	0.96	105	-3	15	.	.	.
CN(C)S(=O)(=O)c1cccc(-c2nnc(SCC(=O)NCCCCCC(=O)O)n2-c2ccc(F)cc2)c1	-4	105	0.94	104	9	-5	.	.	.
Cc1cc(C)c(NS(=O)(=O)c2ccc(NC(=O)/C=C/C(=O)O)cc2)c(C)c1	10	96	1	91	16	4	.	.	.
Cn1c(C(=O)N2CCN(c3ccc([N+](=O)[O-])cc3)CC2)cc2c(=O)[nH]c3ccccc3c21	51*	87	1.1	52	-2	19	34*	5	8
O=C(CCNC(=O)c1ccccc1Cl)Nc1nnc(C2CC2)s1	-8	110	0.98	108	-3	-3	.	.	.
CCOC(=O)c1sc(N(Cc2ccccc2)C(=O)COC(=O)c2ccc(O)cc2)nc1C	58*	99	1.1	49	-25	5	59*	57*	8
O=C(NC(=S)Nc1ccccc1N1CCCCC1)c1ccccc1	-10	104	1.4	108	12	-1	.	.	.
COc1ccc(C(=O)/C(C#N)=N/Nc2cccc([N+](=O)[O-])c2)cc1	44*	82	0.49	59	11	24	21	6	2
COc1ccccc1-c1cc(C(F)(F)F)nc(S(=O)(=O)CCCC(=O)Nc2cccnc2Cl)n1	43*	96	0.97	59	-27	8	41*	-7	4
CC(C(=O)N1CCN(Cc2ccc3c(c2)OCO3)CC1)c1ccc([N+](=O)[O-])cc1 (centres undefined)	2	97	1.2	97	1	11	.	.	.
COc1ccc(C(=O)C2CCCN(C(=O)C3=CCCC3)C2)cc1OC (centres undefined)	-1	102	1	100	10	2	.	.	.
Cc1ccc2[nH]c3c(N4CCN(Cc5ccccc5)CC4)ncnc3c2c1	36*	79	0.31	67	9	30	40*	9	16
COc1ccc(Cl)cc1NC(=O)C1CCCO1 (centres undefined)	1	97	1.1	100	-12	7	.	.	.
COc1ccc(NC(=O)C(Cl)=C(Cl)Cl)cn1	4	102	1.9	97	-30	-2	.	.	.
Cc1ccc(-c2cc(C(F)F)nc(S(C)(=O)=O)n2)cc1	33	94	1	70	-1	12	29	-25	-7
C=CCOc1c(Cl)cc(CNc2nccs2)cc1OC	0	103	1.2	99	-8	9	.	.	.
COc1ccc(-n2c(SCc3ccccn3)nc3c(c2=O)SCC3)cc1OC	40*	107	0.86	63	-14	5	30	-2	-24
O=C(Nc1ccccc1C(=O)O)c1ccc(Br)c(S(=O)(=O)NCc2ccccc2)c1	51*	99	1	52	-8	7	29	5	3
CCC(/C=C1\Sc2ccc(OC)cc2N1CC)=C\c1sc2ccc(OC)cc2[n+]1CCCS(=O)(=O)[O-]	41*	74	0.33	62	-4	35	30	-6	8
COc1ccc2c(c1OC)C(=O)N1c3ccccc3C(=O)N(c3ccccc3F)C21 (centres undefined)	48*	85	0.38	55	-41	23	41*	-12	30*
SMILES	STAT1 inh-1	STAT3 activator	NF-kB expr up	STAT1 activator	APP 5'UTR act	STAT3 blocker	STAT1 inh-2	NFkB inh	STAT3 inh 2
O=C(N/N=C/c1ccncc1)c1nn(Cc2ccccc2)c(=O)c2ccccc12	39*	93	1.1	63	-4	16	23	-8	8
CCOC(=O)c1ccc(CC(=O)c2ccc(O)cc2O)o1	51*	82	0.77	53	21	25	46*	32*	-35
c1ccc(CN2CCN(c3ncnc4c3[nH]c3ccccc34)CC2)cc1	41*	103	0.27	63	-6	8	48*	22*	16
O=C(Nc1ccc(C(=O)Oc2ccccc2)c(O)c1)c1ccco1	-21	104	2.8	119	51	-1	.	.	.
CCOc1ccc(S(=O)(=O)Nc2cccc(C)c2)c2cccnc12	37*	96	0.96	64	-7	11	25	-2	7
CCc1cc2c3c(c1)C1(C(=O)N3C(C)(C)CC2C)C(C#N)=C(N)N2C(=C1C#N)Nc1ccccc12 (centres undefined)	-1	111	0.57	101	10	-7	.	.	.
O=S(=O)(Nc1nc2c(s1)CCCC2)c1ccc(Br)cc1	-2	99	0.76	102	2	4	.	.	.
COc1ccc(-n2c(-c3ccc(Br)cc3)c[n+]3c2CCCCC3)cc1	40*	78	0.75	62	0	27	32	-5	22
O=C(CN1CCN(Cc2cccc(Cl)c2)C1=O)NCc1cccs1	4	105	1.5	96	6	7	.	.	.
COc1ccc(-c2cc(C(F)(F)F)nc(S(=O)(=O)CCCC(=O)Nc3cc(C)on3)n2)cc1OC	51*	100	0.97	52	-1	8	46*	5	-63
CCOc1c2ccc(C(=O)NCCc3ccc(C)cc3)cc2nn1CC	0	105	1.1	100	21	2	.	.	.
Cn1c(-c2ccccc2)c(C(=O)CCl)c2ccccc21	37*	98	1	65	12	9	36*	40*	7
O=C(COC(=O)c1ccc2c(c1)OCO2)Nc1nc(-c2ccccc2)cs1	-2	97	.	102	18	10	.	.	.
N#CC(C#N)=C(Nc1ccc(F)cc1)SCc1cccc(Br)c1	39*	72	0.5	65	-1	33	52*	16*	43*
